Published values of several laboratories.
Target: Activated CDC42 kinase 1 (TNK2, Homo sapiens, UniProt Q07912)

The remaining signal of `Nc1ncnc2occ(-c3ccc(NC(=O)Nc4cc(C(F)(F)F)ccc4F)cc3)c12` is reported as 13% (cell-free assay, inhibitor; 20 µM).
`O=C1Nc2ccc(Cl)cc2C1=Cc1cc(Cl)c(O)c(Cl)c1` has a remaining signal of 32.4% (cell-free assay; 0.5 µM).
The remaining binding of `O=C(O)c1cc(-c2ccc(C3CCNCC3)cc2)c2ccc(-c3ccc(C(F)(F)F)cc3)cc2c1` is reported as 100% (cell-free assay, competition with immobilised ligand; 1 µM).
`CC(C)(C)c1nc2c(s1)c1nc(N)ncc1c1ccc(NS(=O)(=O)c3c(F)cccc3F)c(F)c12` has a remaining activity of 75% (enzyme activity, inhibitor, radiometric; 1 µM).
With `CC(C)(O)[C@H]1CC[C@H](Nc2ccc3ncc(-c4cccc(C(F)(F)F)c4)n3n2)CC1` the remaining activity was 5.31% (enzyme activity, inhibitor; 1 µM).
For `N#CCCc1ccc2c(c1)-c1[nH]c3ccc([N+](=O)[O-])cc3c1CC(=O)N2`, the remaining signal was 75.4% (cell-free assay; 0.5 µM).
With `CCCCNc1ncc2c(-c3ccc(F)cc3)nn(C[C@H]3CC[C@H](N)CC3)c2n1` the inhibition was 71.4% (target engagement in cells, inhibitor, chemoproteomics; 20 mM).
For `O=C(Nc1cnn(-c2csc(C(=O)NC3COC3)c2)c1)Nc1c(F)cccc1Cl`, the remaining activity was 94.6% (enzyme activity, inhibitor; 5 µM).
With `CCCOc1ccc(OC)c(F)c1C(=O)c1ccc(C(=O)N[C@@H]2CNC[C@H]2NC(=O)c2ccc3[nH]ncc3c2)cc1` the remaining activity was 92% (enzyme activity, inhibitor; 10 µM).
For `CN(C)C(=O)Cn1cc(-c2nc(C3(c4ccc(-c5cnc(N)nc5)cc4)CC3)no2)cn1`, the remaining binding was 96% (cell-free assay, competition with immobilised ligand; 1 µM).
`Cc1ccc(C(=O)Nc2ccc(CN3CCN(C)CC3)c(C(F)(F)F)c2)cc1C#Cc1cnc2cccnn12` gave a remaining activity of 100% (enzyme activity, inhibitor; 23.5 nM).
`CN(C)CC#Cc1ccc(OCCCc2sc(N3CCc4cccc(C(=O)Nc5nc6ccccc6s5)c4C3)nc2C(=O)O)c(F)c1` gave a remaining binding of 100% (cell-free assay, competition with immobilised ligand; 1 µM).
`O=S1(=O)N=C(NCc2ccc(OC(F)(F)F)cc2)Nc2cc(Cl)ccc21` has an inhibition of > 90% (binding, competition with immobilised ligand; 10 µM).
`N#CC1(c2ccccn2)CCN(Cc2cc(C(=O)N3CCCC3)c(=O)n3ccccc23)CC1` gave a remaining binding of 85% (cell-free assay, competition with immobilised ligand; 1 µM).
`c1ccc(CNc2nc(N3CCOc4ccccc43)nc3c2CCCC3)cc1` has an inhibition of -11.3% (target engagement in cells, inhibitor, chemoproteomics; 20 mM).
`CCN(CC)c1ccc(C2=NNC(=O)CC2C)cc1[N+](=O)[O-]` (stereo not drawn) gave a remaining activity of 94% (enzyme activity, inhibitor; 10 µM).
`COc1ccc2cc(OCC3(C(=O)O)CN(C(=O)c4ccc(F)cc4)C3)ccc2c1` gave a remaining binding of 100% (cell-free assay, competition with immobilised ligand; 1 µM).
For `COc1cc2nccc(Oc3ccc(NC(=O)c4c5n(n(-c6ccc(F)cc6)c4=O)CCCC5)cc3)c2cc1OC`, the inhibition was 6% (enzyme activity, inhibitor; 0.1 µM).
